Laboratory results: publication PMC7873610 (European Journal of Medicinal Chemistry, 2021)
Where two headings read alike, the source gives them in different places.

Columns and labels:
[1] = target: β5 catalytic subunit (chymotrypsin-like activity) (Homo sapiens, UniProt P20618+P28074); test: Proteasome-Glo cell-based chymotrypsin-like; conditions: CT-L; for fold increase in inhibitory activity than compounds with unsubstituted phenyl: vs 30, 29 and BSc2189
RPMI8226 = test: MTS cytotoxicity assay, RPMI8226; format: cell-based; conditions: Homo sapiens, RPMI-8226, 72 h, read-out: Cytotoxicity IC50 ± SEM, RPMI8226
Summary of the method: (§1)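 RPMI8226, THP-1 and Ramos cells were grown in RPMI 1640 with 10% FBS at 37 °C and 5% CO2. Cells were seeded in 100 μL at 1∗104/well (RPMI8226) or 5∗104/well (THP-1, Ramos) and exposed to test compound for 72 h. MTS was then added for 3 h at 37 °C, and OD was read at 490 nm. Triplicate experiments, triplicate wells each; IC50 from curve fitting.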

THP-1 = test: MTS cytotoxicity assay, THP-1; format: cell-based; conditions: Homo sapiens, THP-1, 72 h, read-out: Cytotoxicity IC50 ± SEM, THP-1
Summary of the method: as §1

HeLa [2] = test: MTS cytotoxicity assay, HeLa; format: cell-based; conditions: Homo sapiens, 72 h, read-out: Cytotoxicity IC50 ± SEM, Hela, MTS, 72 h
Summary of the method: (§2)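 HeLa, MGC-803 and SW480 cells were maintained in DMEM with 10% FBS at 37 °C and 5% CO2. Each line was plated at 5∗10^3 cells/well in 100 μL and treated with test compound for 72 h. MTS solution was added and incubated 3 more h at 37 °C, then absorbance was measured at 490 nm. Assays were run in triplicate with triplicate wells; IC50 was obtained by curve fitting.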

SW480 = test: MTS cytotoxicity assay, SW480; format: cell-based; conditions: Homo sapiens, SW480, 72 h, read-out: Cytotoxicity IC50 ± SEM, SW480
Summary of the method: as §2

MGC-803 = test: MTS cytotoxicity assay, MGC-803; format: cell-based; conditions: Homo sapiens, MGC-803, 72 h, read-out: Cytotoxicity IC50 ± SEM, MGC-803
Summary of the method: as §2

Ramos (RA 1) = test: MTS cytotoxicity assay, Ramos; format: cell-based; conditions: Homo sapiens, 72 h, read-out: Cytotoxicity IC50 ± SEM, Ramos (RA 1)
Summary of the method: as §1

HeLa [3] = conditions: read-out: IC50 in HeLa cells, previously published value; cited from earlier work
[4] = test system: chymotrypsin-like subunit; conditions: cited from earlier work

CC(C)C[C@H](NC(=O)[C@H](Cc1ccccc1)NC(=O)[C@H](CC1CCCCC1)NC(=O)OCc1ccccc1)C(=O)C(=O)Nc1ccccc1 [Compound 31, ((2S)-3-cyclohexyl-1-(((2S)-1-((5-methyl-1,2-dioxo-1-(phenylamino)hexan-3-yl)amino)-1-oxo-3-phenylpropan-2-yl)amino)-1-oxopropan-2-yl)carbamic acid benzyl ester]
fold increase in potency relative to analog 28 ([1]; vs 28 with Ala at P3): 3 fold
fold reduced activity compared with 30 ([1]; vs 30 with Leu at P3): ~3 fold

CC(=O)c1cccc(NC(=O)C(=O)[C@H](CC(C)C)NC(=O)[C@H](CC(C)C)NC(=O)[C@H](CC(C)C)NC(=O)OCc2ccccc2)c1 [Compound 38, ((S)-1-(((S)-1-(((S)-1-((3-acetylphenyl)amino)-5-methyl-1,2-dioxohexan-3-yl)amino)-4-methyl-1-oxopentan-2-yl)amino)-4-methyl-1-oxopentan-2-yl) carbamic acid benzyl ester]
fold increase in inhibitory activity than compounds with unsubstituted phenyl [1]: 1.5–4 fold

CC(=O)c1cccc(NC(=O)C(=O)[C@H](CC(C)C)NC(=O)[C@H](Cc2c[nH]c3ccccc23)NC(=O)[C@H](CC(C)C)NC(=O)OCc2ccccc2)c1 [Compound 35, ((S)-1-(((S)-1-(((S)-1-((3-acetylphenyl)amino)-5-methyl-1,2-dioxohexan-3-yl)amino)-3-(1H-indol-3-yl)-1-oxopropan-2-yl)amino)-4-methyl-1-oxopentan-2-yl)carbamic acid benzyl ester]
fold increase in inhibitory activity than compounds with unsubstituted phenyl [1]: 1.5–4 fold

CC(=O)c1ccc(-c2ccc(C(=O)N[C@@H](CC(C)C)C(=O)N[C@@H](CC(C)C)C(=O)N[C@@H](CC(C)C)C(=O)C(=O)Nc3cccc(C(C)=O)c3)o2)cc1 [Compound 46, 5-(4-acetylphenyl)-N-((S)-1-(((S)-1-(((S)-1-((3-acetylphenyl)amino)-5-methyl-1,2-dioxohexan-3-yl)amino)-4-methyl-1-oxopentan-2-yl)amino)-4-methyl-1-oxopentan-2-yl)furan-2-carboxamide]
IC50 (RPMI8226): 38.1 ± 1.19 nM
IC50 (THP-1): 94.4 ± 1.45 nM
IC50 (HeLa [2]): 260 ± 4.34 nM
IC50 (SW480): 79.3 ± 1.87 nM
IC50 (MGC-803): 79 ± 12.6 nM
IC50 (Ramos (RA 1)): 26.13 ± 0.18 nM

COc1cccc(NC(=O)C(=O)[C@H](CC(C)C)NC(=O)[C@H](CC(C)C)NC(=O)[C@H](CC(C)C)NC(=O)c2ccc(-c3ccc(C(C)=O)cc3)o2)c1 [Compound 47, N-((S)-1-(((S)-1-(((S)-1-((3-methoxyphenyl)amino)-5-methyl-1,2-dioxohexan-3-yl)amino)-4-methyl-1-oxopentan-2-yl)amino)-4-methyl-1-oxopentan-2-yl)5-(4-acetylphenyl)-furan-2-carboxamide]
IC50 (RPMI8226): 43.4 ± 1.04 nM
IC50 (THP-1): 97.9 ± 2.79 nM
IC50 (HeLa [2]): 239 ± 3.28 nM
IC50 (SW480): 74.5 ± 3.13 nM
IC50 (MGC-803): 85.4 ± 6.73 nM
IC50 (Ramos (RA 1)): 38.3 ± 3.04 nM

COc1ccc(C[C@H](NC(=O)[C@H](C)NC(=O)CN2CCOCC2)C(=O)N[C@@H](Cc2ccccc2)C(=O)[C@@]2(C)CO2)cc1 [ONX-0914, reference compound]
IC50 (THP-1): 202 nM
IC50 (HeLa [2]): 590 nM

CC(C)C[C@H](NC(=O)OCc1ccccc1)C(=O)N[C@@H](CC(C)C)C(=O)N[C@@H](CC(C)C)C(=O)C(=O)Nc1ccccc1 [BSc2189]
IC50 (HeLa [3]): 254 nM

Cc1ccc(NC(=O)C(=O)C(CC(C)C)NC(=O)C(CC(C)C)NC(=O)C(CC(C)C)NC(=O)OCc2ccccc2)c(C)c1 (stereo not drawn) [BSc4999]
fold more potent than BSc2189 [4]: about 2 fold

CC(C)C[C@H](NC(=O)OCc1ccccc1)C(=O)N[C@@H](Cc1c[nH]c2ccccc12)C(=O)N[C@@H](CC(C)C)C(=O)C(=O)Nc1cccc(S(C)(=O)=O)c1 [Compound 36, ((S)-1-(((S)-3-(1H-indol-3-yl)-1-(((S)-5-methyl-1-((3-(methylsulfonyl)phenyl)amino)-1,2-dioxohexan-3-yl)amino)-1-oxopropan-2-yl)amino)-4-methyl-1-oxopentan-2-yl)carbamic acid benzyl ester]
fold increase in inhibitory activity than compounds with unsubstituted phenyl [1]: 1.5–4 fold

CC(C)C[C@H](NC(=O)OCc1ccccc1)C(=O)N[C@@H](CC(C)C)C(=O)N[C@@H](CC(C)C)C(=O)C(=O)Nc1ccccc1-c1ccccc1 [Compound 41, ((S)-1-(((S)-1-(((S)-1-([1,1′-biphenyl]-2-ylamino)-5-methyl-1,2-dioxohexan-3-yl)amino)-4-methyl-1-oxopentan-2-yl)amino)-4-methyl-1-oxopentan-2-yl)carbamic acid benzyl ester]
fold reduced inhibitory activity ([1]; phenyl in ortho position of head group phenyl): up to 150 fold

CC(=O)c1cccc(NC(=O)C(=O)[C@H](CC(C)C)NC(=O)[C@H](Cc2ccccc2)NC(=O)[C@H](CC(C)C)NC(=O)OCc2ccccc2)c1 [Compound 34, ((S)-1-(((S)-1-(((S)-1-((3-acetylphenyl)amino)-5-methyl-1,2-dioxohexan-3-yl)amino)-1-oxo-3-phenylpropan-2-yl)amino)-4-methyl-1-oxopentan-2-yl)carbamic acid benzyl ester]
fold increase in inhibitory activity than compounds with unsubstituted phenyl [1]: 1.5–4 fold

CC(C)C[C@H](NC(=O)OCc1ccccc1)C(=O)N[C@@H](Cc1c[nH]c2ccccc12)C(=O)N[C@@H](CC(C)C)C(=O)C(=O)Nc1cccc2ccccc12 [Compound 37, ((S)-1-(((S)-3-(1H-indol-3-yl)-1-(((S)-5-methyl-1-(naphthalen-1-ylamino)-1,2-dioxohexan-3-yl)amino)-1-oxopropan-2-yl)amino)-4-methyl-1-oxopentan-2-yl) carbamic acid benzyl ester]
fold decrease in inhibitory potency over 29 ([1]; 1-naphthyl vs unsubstituted phenyl head group): 2 fold
